Experimental data published in ChEMBL document CHEMBL3272233, “Optical isomers of 2-(2-ethoxyphenoxymethyl)tetrahydro-1,4-oxazine (viloxazine) and related compounds” (1976).

Experiments:
[1] = tested on: Mus musculus; assay: Antidepressant activity in po dosed mouse assessed as antagonism of reserpine-induced hypothermia dosed 17 hrs after reserpine challenge; type: functional
Procedure, shortened: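 Oral dosing, with doses in mg/kg. The racemate and separated optical isomers were tested by the previously published method. Potency is expressed as the ED10 for antagonism of reserpine-induced hypothermia.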

[2] = tested on: Mus musculus; assay: Sedative activity in po dosed mouse assessed as reduction in locomotor activity during 60 mins period immediately prior to and after dosing; type: functional; details: 1 h, read-out: MED
Procedure, shortened: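 Given orally, with doses in mg/kg. The racemate and individual isomers were run by the earlier reported procedure. The value is the minimum effective dose that reduced locomotor activity.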

| SMILES | ED10 [1] | minimal effective dose [2] |
| --- | --- | --- |
| CCOc1ccccc1OC[C@@H]1CNCCO1 [(S)-VILOXAZINE] | 0.1 mg/kg | 1 mg/kg |
| CCOc1ccccc1OC[C@H]1CNCCO1 [(R)-VILOXAZINE] | 1 mg/kg | 30 mg/kg |
| COc1cccc(OC[C@H]2CNCCO2)c1 | > 100 mg/kg | 30 mg/kg |
| CCOc1ccccc1OCC1CNCCO1 (racemic) [VILOXAZINE] | 0.3 mg/kg | 3 mg/kg |
| COc1cccc(OCC2CNCCO2)c1 (racemic) | > 100 mg/kg | 3 mg/kg |
| COc1cccc(OC[C@@H]2CNCCO2)c1 | > 100 mg/kg | 1 mg/kg |
